Assay results from ChEMBL document CHEMBL4017520, “Discovery, Structure-Activity Relationship, and Antiparkinsonian Effect of a Potent and Brain-Penetrant Chemical Series of Positive Allosteric Modulators of Metabotropic Glutamate Receptor 4” (J Med Chem, 2017).
One block for each molecule: values may come before it. Active and inactive are the calls of the source. No cut-off for these calls is given here.

Columns and labels:
Rattus norvegicus [1] = test: Protection against 6-OHDA induced parkinsonian motor deficit in Sprague-Dawley rat assessed as increase in rearing time at 30 mg/kg, ip after 28 days post surgery; assay type: functional, organism-based
How it was run: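 Adult male Sprague−Dawley rats with bilateral 6-OHDA striatal lesions given compound 30 mg/kg ip or vehicle at T0; spontaneous locomotor activity (active time, slow activity, rearing) counted in 5-min bins versus pre-surgery vehicle; n = 10.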

[2] = biological target: Metabotropic glutamate receptor 7 (Homo sapiens) (UniProt Q14831); test: Activity at human mGlu7 receptor expressed in HEK293 cells co-expressing Gi/Gq assessed as effect on LAP4-induced intracellular calcium level up to 10 uM after 10 mins by Fluo4-AM dye based fluorescence assay; assay type: functional, cell-based
Sequence of Metabotropic glutamate receptor 7 (Homo sapiens) (Q14831 whole entry): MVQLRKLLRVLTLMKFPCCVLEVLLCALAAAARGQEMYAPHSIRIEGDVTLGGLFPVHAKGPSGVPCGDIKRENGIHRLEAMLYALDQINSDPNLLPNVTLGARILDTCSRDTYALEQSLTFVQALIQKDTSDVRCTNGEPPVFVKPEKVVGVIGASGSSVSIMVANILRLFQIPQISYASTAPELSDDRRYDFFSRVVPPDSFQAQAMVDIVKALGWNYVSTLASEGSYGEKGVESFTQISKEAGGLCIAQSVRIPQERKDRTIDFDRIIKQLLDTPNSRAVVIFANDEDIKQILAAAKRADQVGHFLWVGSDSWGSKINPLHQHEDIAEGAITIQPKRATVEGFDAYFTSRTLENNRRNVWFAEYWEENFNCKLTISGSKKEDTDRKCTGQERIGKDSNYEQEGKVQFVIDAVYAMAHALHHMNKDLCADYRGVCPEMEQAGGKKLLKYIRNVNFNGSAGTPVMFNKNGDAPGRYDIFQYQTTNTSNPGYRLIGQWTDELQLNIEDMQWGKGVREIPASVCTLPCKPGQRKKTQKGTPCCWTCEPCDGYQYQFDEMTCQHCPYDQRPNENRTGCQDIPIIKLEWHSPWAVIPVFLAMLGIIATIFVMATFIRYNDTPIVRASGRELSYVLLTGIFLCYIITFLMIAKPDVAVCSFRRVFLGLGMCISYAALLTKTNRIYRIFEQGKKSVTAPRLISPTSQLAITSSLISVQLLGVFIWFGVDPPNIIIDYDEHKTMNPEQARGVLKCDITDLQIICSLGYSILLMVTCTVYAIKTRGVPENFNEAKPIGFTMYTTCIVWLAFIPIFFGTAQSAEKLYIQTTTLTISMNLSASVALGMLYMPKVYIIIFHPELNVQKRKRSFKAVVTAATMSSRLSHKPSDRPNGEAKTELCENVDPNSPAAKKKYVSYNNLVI
How it was run: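 Human mGluR7 in transfected HEK293 cells loaded with Fluo4-AM. Compound was added for 10 min, followed by L-AP4 at EC20 or EC80 in place of glutamate, and calcium fluorescence was recorded for 3 min. Results are from at least two or three independent experiments.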

[3] = biological target: Metabotropic glutamate receptor 5 (Homo sapiens) (UniProt P41594); test: Activity at human mGlu5 receptor expressed in HEK293 cells co-expressing Gi/Gq assessed as effect on intracellular calcium level up to 10 uM after 10 mins by Fluo4-AM dye based fluorescence assay; assay type: functional, cell-based
Sequence of Metabotropic glutamate receptor 5 (Homo sapiens) (P41594 21-1212 limits assumed): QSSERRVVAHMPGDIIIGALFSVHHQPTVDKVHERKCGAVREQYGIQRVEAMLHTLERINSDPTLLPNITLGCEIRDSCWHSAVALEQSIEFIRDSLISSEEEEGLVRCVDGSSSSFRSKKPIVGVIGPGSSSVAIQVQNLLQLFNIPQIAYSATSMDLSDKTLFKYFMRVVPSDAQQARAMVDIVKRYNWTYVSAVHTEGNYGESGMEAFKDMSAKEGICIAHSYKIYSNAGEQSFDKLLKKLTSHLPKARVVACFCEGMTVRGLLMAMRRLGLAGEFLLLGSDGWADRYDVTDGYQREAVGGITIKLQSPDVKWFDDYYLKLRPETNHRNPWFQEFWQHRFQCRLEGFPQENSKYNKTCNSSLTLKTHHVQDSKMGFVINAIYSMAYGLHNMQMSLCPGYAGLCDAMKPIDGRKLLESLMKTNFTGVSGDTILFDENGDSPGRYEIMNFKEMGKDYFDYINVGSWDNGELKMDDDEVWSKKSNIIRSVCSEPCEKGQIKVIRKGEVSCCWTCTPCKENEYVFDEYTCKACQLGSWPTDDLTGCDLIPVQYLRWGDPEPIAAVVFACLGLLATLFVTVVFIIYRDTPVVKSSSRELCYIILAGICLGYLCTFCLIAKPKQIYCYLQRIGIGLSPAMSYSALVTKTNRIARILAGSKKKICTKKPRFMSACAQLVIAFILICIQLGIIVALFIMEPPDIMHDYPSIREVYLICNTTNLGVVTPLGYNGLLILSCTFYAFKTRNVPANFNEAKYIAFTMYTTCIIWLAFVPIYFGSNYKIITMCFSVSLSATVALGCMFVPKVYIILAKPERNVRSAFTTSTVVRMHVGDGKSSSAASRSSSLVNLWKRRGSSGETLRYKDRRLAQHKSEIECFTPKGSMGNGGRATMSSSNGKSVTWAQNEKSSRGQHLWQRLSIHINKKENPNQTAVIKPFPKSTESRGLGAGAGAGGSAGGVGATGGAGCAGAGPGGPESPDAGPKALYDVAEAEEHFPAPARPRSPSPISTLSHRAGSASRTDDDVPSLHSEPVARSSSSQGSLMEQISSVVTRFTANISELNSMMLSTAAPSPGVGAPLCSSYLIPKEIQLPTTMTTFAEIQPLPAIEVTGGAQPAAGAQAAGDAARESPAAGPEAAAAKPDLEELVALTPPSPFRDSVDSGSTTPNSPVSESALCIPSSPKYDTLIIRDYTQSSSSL
How it was run: (§1)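 HEK-293 cells transiently expressing the human mGluR with a promiscuous or chimeric G protein were serum-starved 3 h and loaded 1.5 h with 1 μM Fluo4-AM. Compound alone was added in assay buffer, and calcium fluorescence (ex 485/em 525) was recorded for 10 min as agonist readout.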

Rattus norvegicus [4] = organism: Rattus norvegicus; test: Activity at NMDA glutamate receptor in rat cerebral cortex at 10 uM
How it was run: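 Inhibition of orthosteric ligand binding to NMDA, AMPA and kainate receptors on rat cerebral cortex membranes, tested up to 10 μM.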

[5] = biological target: Interleukin-1 receptor-associated kinase 4 (Homo sapiens) (UniProt Q9NWZ3); test: Inhibition of IRAK4 (unknown origin) at 10 uM
Sequence of Interleukin-1 receptor-associated kinase 4 (Homo sapiens) (Q9NWZ3 whole entry): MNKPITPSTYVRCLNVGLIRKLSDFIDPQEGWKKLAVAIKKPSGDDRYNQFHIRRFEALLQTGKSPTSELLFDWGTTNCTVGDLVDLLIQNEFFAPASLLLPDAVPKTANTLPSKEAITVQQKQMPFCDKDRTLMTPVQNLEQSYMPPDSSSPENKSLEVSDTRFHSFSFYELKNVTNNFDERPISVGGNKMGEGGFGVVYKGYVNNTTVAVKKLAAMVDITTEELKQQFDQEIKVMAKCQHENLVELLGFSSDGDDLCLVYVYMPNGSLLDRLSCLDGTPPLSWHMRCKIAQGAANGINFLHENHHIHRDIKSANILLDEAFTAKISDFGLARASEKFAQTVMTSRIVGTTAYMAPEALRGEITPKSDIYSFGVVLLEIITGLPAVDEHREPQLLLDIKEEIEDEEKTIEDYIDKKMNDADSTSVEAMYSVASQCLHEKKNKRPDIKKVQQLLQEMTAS

[6] = biological target: Metabotropic glutamate receptor 1 (Homo sapiens) (UniProt Q13255); test: Activity at human mGlu1 receptor expressed in HEK293 cells co-expressing Gi/Gq assessed as effect on EC20/EC80 glutamate-induced intracellular calcium level up to 10 uM preincubated for 10 mins followed by glutamate addition measured for 3 mins by Fluo4-AM dye based fluorescence assay; assay type: functional, cell-based
Sequence of Metabotropic glutamate receptor 1 (Homo sapiens) (Q13255 19-1194 limits assumed): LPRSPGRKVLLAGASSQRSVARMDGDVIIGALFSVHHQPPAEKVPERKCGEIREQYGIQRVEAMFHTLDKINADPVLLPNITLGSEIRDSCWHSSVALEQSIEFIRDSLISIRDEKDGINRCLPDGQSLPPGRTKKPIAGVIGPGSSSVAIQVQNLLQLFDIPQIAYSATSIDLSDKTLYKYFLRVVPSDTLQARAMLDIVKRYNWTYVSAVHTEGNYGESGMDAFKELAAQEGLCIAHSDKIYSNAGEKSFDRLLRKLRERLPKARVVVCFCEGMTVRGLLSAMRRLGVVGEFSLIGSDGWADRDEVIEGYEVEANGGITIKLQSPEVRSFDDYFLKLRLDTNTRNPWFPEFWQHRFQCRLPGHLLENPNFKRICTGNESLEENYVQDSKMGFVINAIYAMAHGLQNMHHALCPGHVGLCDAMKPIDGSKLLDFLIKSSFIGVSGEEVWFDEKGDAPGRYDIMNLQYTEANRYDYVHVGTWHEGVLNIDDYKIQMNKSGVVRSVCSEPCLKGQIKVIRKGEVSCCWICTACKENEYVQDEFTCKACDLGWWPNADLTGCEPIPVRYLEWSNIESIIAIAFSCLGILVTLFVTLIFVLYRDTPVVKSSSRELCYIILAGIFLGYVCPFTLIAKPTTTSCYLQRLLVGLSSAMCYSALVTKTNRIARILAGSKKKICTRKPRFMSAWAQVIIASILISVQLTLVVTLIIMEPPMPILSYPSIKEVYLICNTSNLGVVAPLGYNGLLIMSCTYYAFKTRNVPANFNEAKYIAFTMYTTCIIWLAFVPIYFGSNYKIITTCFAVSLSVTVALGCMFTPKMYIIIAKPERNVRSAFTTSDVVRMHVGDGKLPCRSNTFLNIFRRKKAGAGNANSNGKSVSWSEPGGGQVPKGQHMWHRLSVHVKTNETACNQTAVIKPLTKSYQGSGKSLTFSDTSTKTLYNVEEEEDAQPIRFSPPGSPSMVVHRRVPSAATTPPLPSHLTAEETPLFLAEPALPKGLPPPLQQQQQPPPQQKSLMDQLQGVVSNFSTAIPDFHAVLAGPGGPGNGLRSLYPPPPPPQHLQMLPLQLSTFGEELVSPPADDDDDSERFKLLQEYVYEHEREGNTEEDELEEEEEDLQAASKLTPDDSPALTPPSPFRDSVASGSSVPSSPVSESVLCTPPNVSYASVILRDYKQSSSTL
How it was run: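 HEK-293 cells were electroporated with the human mGluR plus a promiscuous or chimeric G protein and cultured 24 h, then serum-starved 3 h. Cells were loaded 1.5 h with 1 μM Fluo4-AM in HBSS/HEPES buffer with probenecid and 0.1% BSA. Compound was added for 10 min, then glutamate at EC20 (PAM) or EC80 (NAM), and fluorescence (ex 485/em 525) was read for 3 min.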

[7] = biological target: Metabotropic glutamate receptor 3 (Homo sapiens) (UniProt Q14832); test: Activity at human mGlu3 receptor expressed in HEK293 cells co-expressing Gi/Gq assessed as effect on intracellular calcium level up to 10 uM after 10 mins by Fluo4-AM dye based fluorescence assay; assay type: functional, cell-based; how it was run: as §1
Mus musculus = test: Anti-parkinson's activity in ip dosed C57BL/6 mouse assessed as reversal of haloperidol-induced catalepsy after 40 mins; assay type: functional, organism-based
Homo sapiens = organism: Homo sapiens; test: Selectivity ratio of compound effect for positive allosteric modulation of recombinant human mGlu4 receptor to compound effect for activity at human mGlu6 receptor
[8] = biological target: Metabotropic glutamate receptor 7 (Homo sapiens) (UniProt Q14831); test: Activity at human mGlu7 receptor expressed in HEK293 cells co-expressing Gi/Gq assessed as effect on intracellular calcium level up to 10 uM after 10 mins by Fluo4-AM dye based fluorescence assay; assay type: functional, cell-based; how it was run: as §1
[9] = Drug uptake in Sprague-Dawley rat brain at 10 mg/kg, po after 30 mins post dose administered as single dose by LC-MS/MS analysis; assay type: ADME, organism-based; conditions: read-out: Drug uptake
How it was run: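 Rats given a single oral dose of 10 mg/kg. The first plasma sample was taken at 15 min, and sampling continued to 24 h postdose. Brain was sampled at 30 min. Values are the mean (±SEM) of 3 rats.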

[10] = Ratio of drug level in C57BL/6 mouse brain to plasma at 10 mg/kg, po after 30 mins post dose administered as single dose by LC-MS/MS analysis; assay type: ADME, organism-based; conditions: read-out: BPR
How it was run: (§2)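 Single dose ip (10 or 30 mg/kg, rat) or oral (10 mg/kg, rat or mouse); plasma Cmax, Tmax, half-life, AUC0−inf derived; brain concentration and brain/plasma ratio at 30 min postdose. Mean of 3 rats or 2 mice.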

[11] = Drug uptake in Sprague-Dawley rat brain at 30 mg/kg, ip after 240 mins; assay type: ADME, organism-based; conditions: read-out: Drug uptake
[12] = Tmax in Sprague-Dawley rat plasma at 10 mg/kg, ip administered as single dose by LC-MS/MS analysis; assay type: ADME, organism-based
How it was run: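 Single-dose plasma PK after ip (10 or 30 mg/kg) or oral (10 mg/kg) dosing in rats, and oral 10 mg/kg dosing in mice. […] Values are mean ±SEM of 3 rats or 2 mice.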

[13] = Ratio of fraction unbound in Sprague-Dawley rat brain at 30 mg/kg, ip after 240 mins to EC50 for rat mGlu4 receptor expressed in HEK293 cells
[14] = biological target: Amine oxidase [flavin-containing] B (Homo sapiens, UniProt P27338); test: Activity at MAO-B (unknown origin) up to 10 uM; assay type: ADME
Sequence of Amine oxidase [flavin-containing] B (P27338 whole entry): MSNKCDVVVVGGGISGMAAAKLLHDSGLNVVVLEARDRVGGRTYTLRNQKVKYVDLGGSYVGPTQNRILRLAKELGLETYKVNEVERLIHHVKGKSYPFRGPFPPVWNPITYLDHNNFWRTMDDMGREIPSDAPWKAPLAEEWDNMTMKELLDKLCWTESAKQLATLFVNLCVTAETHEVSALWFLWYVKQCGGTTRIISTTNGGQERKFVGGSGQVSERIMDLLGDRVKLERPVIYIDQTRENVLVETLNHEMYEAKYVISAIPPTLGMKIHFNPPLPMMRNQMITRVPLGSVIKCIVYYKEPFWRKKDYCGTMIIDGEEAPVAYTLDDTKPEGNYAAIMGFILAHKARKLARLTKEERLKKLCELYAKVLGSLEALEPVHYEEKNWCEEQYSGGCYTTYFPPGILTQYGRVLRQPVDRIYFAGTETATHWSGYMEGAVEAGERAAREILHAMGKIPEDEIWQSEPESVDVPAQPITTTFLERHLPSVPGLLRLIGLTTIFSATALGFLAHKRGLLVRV

[15] = Cmax in C57BL/6 mouse plasma at 10 mg/kg, po administered as single dose by LC-MS/MS analysis; assay type: ADME, organism-based; set-up: dose 10 mg/kg, route oral
How it was run: (§3)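 Mice given 10 mg/kg orally. Plasma Cmax was determined and brain concentration measured at 30 min postdose. Values are the mean (±SEM) of 2 mice.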

[16] = Plasma concentration in Sprague-Dawley rat at 30 mg/kg, ip after 60 mins; assay type: ADME, organism-based
How it was run: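 Rats dosed 30 mg/kg ip; plasma sampled over time, brain measured at 30 and 60 min; brain/plasma ratio averaged over 30 and 60 min.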

[17] = Half life in Sprague-Dawley rat at 1 mg/kg, iv administered as single dose by LC-MS/MS analysis; assay type: ADME, organism-based; conditions: in vivo
How it was run: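 Single iv dose, 1 mg/kg in rat or 2 mg/kg in mouse; plasma PK parameters derived; brain/plasma ratio taken at 1 h postdose (rat) or 30 min postdose (mouse). Mean of 3 rats; 2 mice for mouse Cmax and brain/plasma.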

Brain = test: Fraction unbound in Sprague-Dawley rat brain at 30 mg/kg, ip after 60 mins; assay type: ADME, organism-based; conditions: in vivo, 1 h
[18] = Protein binding in Sprague-Dawley rat brain at 10 uM by rapid equilibrium dialysis; assay type: ADME, tissue-based; conditions: read-out: PB (converted)
[19] = Drug uptake in Sprague-Dawley rat brain at 30 mg/kg, ip after 60 mins; assay type: ADME, organism-based; conditions: read-out: Drug uptake
[20] = Half life in Sprague-Dawley rat plasma at 10 mg/kg, po administered as single dose by LC-MS/MS analysis; assay type: ADME, organism-based; how it was run: as §2
[21] = Drug uptake in C57BL/6 mouse brain at 10 mg/kg, po after 30 mins post dose administered as single dose by LC-MS/MS analysis; assay type: ADME, organism-based; conditions: read-out: Drug uptake; how it was run: as §3

Activity [2]: inactive | Activity [3]: inactive | Activity (Rattus norvegicus [4]): inactive | inhibition [5]: inactive | Activity [6]: inactive | Activity [7]: inactive | Selectivity ratio (Homo sapiens): 13 | Activity [8]: inactive
SMILES: O/N=c1\cc(-c2cc3cccn3cn2)oc2ccc(OCCN3CCOCC3)cc12 [listing 1 of 2 here]
Activity (Rattus norvegicus [1]): Active | Activity (Mus musculus): Dose-dependent effect

concentration at 0.5 h [9]: 454 ng/g | Kp at 0.5 h [10]: 1.7 | concentration at 4 h [11]: 322 ng/g | Tmax [12]: 15 min | Activity [14]: Not Active | Cmax [15]: 229 ng/mL | concentration at 1 h [16]: 3560 ng/mL | half-life [17]: 44 min | Drug uptake(free) (Brain): 91 ng/g | fraction unbound at 10 µM [18]: 0.0076 | concentration at 1 h [19]: 12000 ng/g | half-life [20]: 438 min | concentration at 0.5 h [21]: 390 ng/g
SMILES: O/N=c1\cc(-c2cc3cccn3cn2)oc2ccc(OCCN3CCOCC3)cc12 [listing 2 of 2 here]
Ratio [13]: 0.2
